# Measurements as given in ChEMBL document CHEMBL3352599, “Radiosynthesis and biological evaluation of a novel enoyl-ACP reductase inhibitor for Staphylococcus aureus” (Eur J Med Chem, 2014).
# Experiments:
# [1] = Drug uptake in infected thigh of Swiss Webster thigh infected mouse model infected with methicillin-resistant Staphylococcus aureus BAA1762 at 3.7 MBq, iv after 30 mins; format: ADME, organism-based, Thigh muscle; settings: in vivo, 0.5 h
# Outline: (§1)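 Neutropenic mice (ip cyclophosphamide) given 5×10^5 MRSA cells into the left thigh muscle. [11C]-label given into the lateral tail vein in ethanol/saline (1/3) under isoflurane, then mice recovered and moved freely. Killed by cervical dislocation; muscle from both thighs and blood collected, weighed and well-counted. Reported as %ID/g, mean ± SD, n=3.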
# [2] = system: Kidney; assay: Drug uptake in kidney of Swiss Webster systemic infected mouse model infected with methicillin-resistant Staphylococcus aureus BAA1762 at 3.7 MBq, iv after 20 mins; format: ADME, organism-based; settings: in vivo
# Outline: (§2)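 Neutropenic mice (ip cyclophosphamide) infected ip with 2×10^7 MRSA cells. [11C]-label given into the lateral tail vein in ethanol/saline (1/3) under isoflurane, then mice recovered and moved freely. Killed by cervical dislocation; blood taken by cardiac puncture, organs excised, weighed and well-counted. Reported as %ID/g, mean ± SD, n=3.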
# [3] = system: Liver; assay: Drug uptake in liver of healthy Swiss Webster mouse at 3.7 MBq, iv after 20 mins; format: ADME, organism-based; settings: in vivo
# Outline: as §2, with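 “Uninfected control mice.” for “Neutropenic mice (ip cyclophosphamide) infected ip with 2×10^7 MRSA cells.”, “spleen, lung, liver and kidney” for “organs”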
# [4] = system: Spleen; assay: Drug uptake in spleen of Swiss Webster systemic infected mouse model infected with methicillin-resistant Staphylococcus aureus BAA1762 at 3.7 MBq, iv after 60 mins; format: ADME, organism-based; settings: in vivo, 1 h; outline: as §2
# [5] = system: Blood; assay: Drug uptake in blood of healthy Swiss Webster mouse at 3.7 MBq, iv after 40 mins; format: ADME, organism-based; settings: in vivo
# Outline: as §2, with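 “Uninfected control mice.” for “Neutropenic mice (ip cyclophosphamide) infected ip with 2×10^7 MRSA cells.”, “spleen, lung, liver and kidney” for “organs”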
# [6] = system: Blood; assay: Drug uptake in blood of Swiss Webster systemic infected mouse model infected with methicillin-resistant Staphylococcus aureus BAA1762 at 3.7 MBq, iv after 40 mins; format: ADME, organism-based; settings: in vivo; outline: as §2
# [7] = system: Blood; assay: Drug uptake in blood of Swiss Webster thigh infected mouse model infected with methicillin-resistant Staphylococcus aureus BAA1762 at 3.7 MBq, iv after 60 mins; format: ADME, organism-based; settings: in vivo, 1 h; outline: as §1
# [8] = system: Kidney; assay: Drug uptake in kidney of healthy Swiss Webster mouse at 3.7 MBq, iv after 40 mins; format: ADME, organism-based; settings: in vivo
# Outline: as §2, with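 “Uninfected control mice.” for “Neutropenic mice (ip cyclophosphamide) infected ip with 2×10^7 MRSA cells.”, “spleen, lung, liver and kidney” for “organs”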
# [9] = system: Liver; assay: Drug uptake in liver of healthy Swiss Webster mouse at 3.7 MBq, iv after 60 mins; format: ADME, organism-based; settings: in vivo, 1 h
# Outline: as §2, with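 “Uninfected control mice.” for “Neutropenic mice (ip cyclophosphamide) infected ip with 2×10^7 MRSA cells.”, “spleen, lung, liver and kidney” for “organs”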
# [10] = system: Liver; assay: Drug uptake in liver of Swiss Webster systemic infected mouse model infected with methicillin-resistant Staphylococcus aureus BAA1762 at 3.7 MBq, iv after 40 mins; format: ADME, organism-based; settings: in vivo; outline: as §2
# [11] = system: Blood; assay: Drug uptake in blood of Swiss Webster systemic infected mouse model infected with methicillin-resistant Staphylococcus aureus BAA1762 at 3.7 MBq, iv after 60 mins; format: ADME, organism-based; settings: in vivo, 1 h; outline: as §2
# [12] = system: Lung; assay: Drug uptake in lung of healthy Swiss Webster mouse at 3.7 MBq, iv after 20 mins; format: ADME, organism-based; settings: in vivo
# Outline: as §2, with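 “Uninfected control mice.” for “Neutropenic mice (ip cyclophosphamide) infected ip with 2×10^7 MRSA cells.”, “spleen, lung, liver and kidney” for “organs”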
# [13] = system: Blood; assay: Drug uptake in blood of Swiss Webster thigh infected mouse model infected with methicillin-resistant Staphylococcus aureus BAA1762 at 3.7 MBq, iv after 15 mins; format: ADME, organism-based; settings: in vivo, 0.25 h; outline: as §1
# [14] = system: Spleen; assay: Drug uptake in spleen of Swiss Webster systemic infected mouse model infected with methicillin-resistant Staphylococcus aureus BAA1762 at 3.7 MBq, iv after 20 mins; format: ADME, organism-based; settings: in vivo; outline: as §2
# [15] = system: Kidney; assay: Drug uptake in kidney of healthy Swiss Webster mouse at 3.7 MBq, iv after 20 mins; format: ADME, organism-based; settings: in vivo
# Outline: as §2, with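 “Uninfected control mice.” for “Neutropenic mice (ip cyclophosphamide) infected ip with 2×10^7 MRSA cells.”, “spleen, lung, liver and kidney” for “organs”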
# [16] = system: Blood; assay: Drug uptake in blood of Swiss Webster thigh infected mouse model infected with methicillin-resistant Staphylococcus aureus BAA1762 at 3.7 MBq, iv after 30 mins; format: ADME, organism-based; settings: in vivo, 0.5 h; outline: as §1
# [17] = system: Spleen; assay: Drug uptake in spleen of healthy Swiss Webster mouse at 3.7 MBq, iv after 40 mins; format: ADME, organism-based; settings: in vivo
# Outline: as §2, with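 “Uninfected control mice.” for “Neutropenic mice (ip cyclophosphamide) infected ip with 2×10^7 MRSA cells.”, “spleen, lung, liver and kidney” for “organs”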
# [18] = Drug uptake in infected thigh of Swiss Webster thigh infected mouse model infected with methicillin-resistant Staphylococcus aureus BAA1762 at 3.7 MBq, iv after 45 mins; format: ADME, organism-based, Thigh muscle; settings: in vivo, 0.75 h; outline: as §1
# [19] = system: Spleen; assay: Drug uptake in spleen of healthy Swiss Webster mouse at 3.7 MBq, iv after 20 mins; format: ADME, organism-based; settings: in vivo
# Outline: as §2, with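 “Uninfected control mice.” for “Neutropenic mice (ip cyclophosphamide) infected ip with 2×10^7 MRSA cells.”, “spleen, lung, liver and kidney” for “organs”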
# [20] = Drug uptake in healthy thigh of Swiss Webster thigh infected mouse model infected with methicillin-resistant Staphylococcus aureus BAA1762 at 3.7 MBq, iv after 15 mins; format: ADME, organism-based, Thigh muscle; settings: in vivo, 0.25 h; outline: as §1
# [21] = system: Lung; assay: Drug uptake in lung of Swiss Webster systemic infected mouse model infected with methicillin-resistant Staphylococcus aureus BAA1762 at 3.7 MBq, iv after 20 mins; format: ADME, organism-based; settings: in vivo; outline: as §2
# [22] = system: Blood; assay: Drug uptake in blood of healthy Swiss Webster mouse at 3.7 MBq, iv after 20 mins; format: ADME, organism-based; settings: in vivo
# Outline: as §2, with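 “Uninfected control mice.” for “Neutropenic mice (ip cyclophosphamide) infected ip with 2×10^7 MRSA cells.”, “spleen, lung, liver and kidney” for “organs”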
# [23] = system: Lung; assay: Drug uptake in lung of healthy Swiss Webster mouse at 3.7 MBq, iv after 60 mins; format: ADME, organism-based; settings: in vivo, 1 h
# Outline: as §2, with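 “Uninfected control mice.” for “Neutropenic mice (ip cyclophosphamide) infected ip with 2×10^7 MRSA cells.”, “spleen, lung, liver and kidney” for “organs”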
# [24] = system: Spleen; assay: Drug uptake in spleen of Swiss Webster systemic infected mouse model infected with methicillin-resistant Staphylococcus aureus BAA1762 at 3.7 MBq, iv after 40 mins; format: ADME, organism-based; settings: in vivo; outline: as §2
# [25] = system: Kidney; assay: Drug uptake in kidney of Swiss Webster systemic infected mouse model infected with methicillin-resistant Staphylococcus aureus BAA1762 at 3.7 MBq, iv after 40 mins; format: ADME, organism-based; settings: in vivo; outline: as §2
# [26] = system: Lung; assay: Drug uptake in lung of Swiss Webster systemic infected mouse model infected with methicillin-resistant Staphylococcus aureus BAA1762 at 3.7 MBq, iv after 40 mins; format: ADME, organism-based; settings: in vivo; outline: as §2
# [27] = system: Blood; assay: Drug uptake in blood of Swiss Webster thigh infected mouse model infected with methicillin-resistant Staphylococcus aureus BAA1762 at 3.7 MBq, iv after 45 mins; format: ADME, organism-based; settings: in vivo, 0.75 h; outline: as §1
# [28] = Drug uptake in infected thigh of Swiss Webster thigh infected mouse model infected with methicillin-resistant Staphylococcus aureus BAA1762 at 3.7 MBq, iv after 60 mins; format: ADME, organism-based, Thigh muscle; settings: in vivo, 1 h; outline: as §1
# [29] = system: Lung; assay: Drug uptake in lung of Swiss Webster systemic infected mouse model infected with methicillin-resistant Staphylococcus aureus BAA1762 at 3.7 MBq, iv after 60 mins; format: ADME, organism-based; settings: in vivo, 1 h; outline: as §2
# [30] = system: Liver; assay: Drug uptake in liver of Swiss Webster systemic infected mouse model infected with methicillin-resistant Staphylococcus aureus BAA1762 at 3.7 MBq, iv after 60 mins; format: ADME, organism-based; settings: in vivo, 1 h; outline: as §2
# [31] = system: Kidney; assay: Drug uptake in kidney of Swiss Webster systemic infected mouse model infected with methicillin-resistant Staphylococcus aureus BAA1762 at 3.7 MBq, iv after 60 mins; format: ADME, organism-based; settings: in vivo, 1 h; outline: as §2
# [32] = system: Liver; assay: Drug uptake in liver of Swiss Webster systemic infected mouse model infected with methicillin-resistant Staphylococcus aureus BAA1762 at 3.7 MBq, iv after 20 mins; format: ADME, organism-based; settings: in vivo; outline: as §2
# [33] = system: Kidney; assay: Drug uptake in kidney of healthy Swiss Webster mouse at 3.7 MBq, iv after 60 mins; format: ADME, organism-based; settings: in vivo, 1 h
# Outline: as §2, with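 “Uninfected control mice.” for “Neutropenic mice (ip cyclophosphamide) infected ip with 2×10^7 MRSA cells.”, “spleen, lung, liver and kidney” for “organs”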
# [34] = Drug uptake in infected thigh of Swiss Webster thigh infected mouse model infected with methicillin-resistant Staphylococcus aureus BAA1762 at 3.7 MBq, iv after 15 mins; format: ADME, organism-based, Thigh muscle; settings: in vivo, 0.25 h; outline: as §1
# [35] = system: Liver; assay: Drug uptake in liver of healthy Swiss Webster mouse at 3.7 MBq, iv after 40 mins; format: ADME, organism-based; settings: in vivo
# Outline: as §2, with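 “Uninfected control mice.” for “Neutropenic mice (ip cyclophosphamide) infected ip with 2×10^7 MRSA cells.”, “spleen, lung, liver and kidney” for “organs”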
# [36] = Drug uptake in healthy thigh of Swiss Webster thigh infected mouse model infected with methicillin-resistant Staphylococcus aureus BAA1762 at 3.7 MBq, iv after 30 mins; format: ADME, organism-based, Thigh muscle; settings: in vivo, 0.5 h; outline: as §1
# [37] = system: Blood; assay: Drug uptake in blood of healthy Swiss Webster mouse at 3.7 MBq, iv after 60 mins; format: ADME, organism-based; settings: in vivo, 1 h
# Outline: as §2, with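 “Uninfected control mice.” for “Neutropenic mice (ip cyclophosphamide) infected ip with 2×10^7 MRSA cells.”, “spleen, lung, liver and kidney” for “organs”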
# [38] = system: Blood; assay: Drug uptake in blood of Swiss Webster systemic infected mouse model infected with methicillin-resistant Staphylococcus aureus BAA1762 at 3.7 MBq, iv after 20 mins; format: ADME, organism-based; settings: in vivo; outline: as §2
# [39] = Drug uptake in healthy thigh of Swiss Webster thigh infected mouse model infected with methicillin-resistant Staphylococcus aureus BAA1762 at 3.7 MBq, iv after 45 mins; format: ADME, organism-based, Thigh muscle; settings: in vivo, 0.75 h; outline: as §1
# [40] = system: Spleen; assay: Drug uptake in spleen of healthy Swiss Webster mouse at 3.7 MBq, iv after 60 mins; format: ADME, organism-based; settings: in vivo, 1 h
# Outline: as §2, with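 “Uninfected control mice.” for “Neutropenic mice (ip cyclophosphamide) infected ip with 2×10^7 MRSA cells.”, “spleen, lung, liver and kidney” for “organs”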
# [41] = system: Lung; assay: Drug uptake in lung of healthy Swiss Webster mouse at 3.7 MBq, iv after 40 mins; format: ADME, organism-based; settings: in vivo
# Outline: as §2, with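 “Uninfected control mice.” for “Neutropenic mice (ip cyclophosphamide) infected ip with 2×10^7 MRSA cells.”, “spleen, lung, liver and kidney” for “organs”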
# [42] = Drug uptake in healthy thigh of Swiss Webster thigh infected mouse model infected with methicillin-resistant Staphylococcus aureus BAA1762 at 3.7 MBq, iv after 60 mins; format: ADME, organism-based, Thigh muscle; settings: in vivo, 1 h; outline: as §1
compound,measurement,setting,value
CCCCCCc1ccc(Oc2ccccc2[11C]#N)c(O)c1,Drug uptake,[1],0.54 %ID/cc
same,Drug uptake,[2],2.41 %ID/cc
same,Drug uptake,[3],11.79 %ID/cc
same,Drug uptake,[4],0.31 %ID/cc
same,Drug uptake,[5],0.41 %ID/cc
same,Drug uptake,[6],0.38 %ID/cc
same,Drug uptake,[7],0.26 %ID/cc
same,Drug uptake,[8],1.41 %ID/cc
same,Drug uptake,[9],6.91 %ID/cc
same,Drug uptake,[10],5.25 %ID/cc
same,Drug uptake,[11],0.44 %ID/cc
same,Drug uptake,[12],3.19 %ID/cc
same,Drug uptake,[13],0.72 %ID/cc
same,Drug uptake,[14],0.71 %ID/cc
same,Drug uptake,[15],2.22 %ID/cc
same,Drug uptake,[16],0.42 %ID/cc
same,Drug uptake,[17],0.37 %ID/cc
same,Drug uptake,[18],0.38 %ID/cc
same,Drug uptake,[19],0.67 %ID/cc
same,Drug uptake,[20],0.98 %ID/cc
same,Drug uptake,[21],3.28 %ID/cc
same,Drug uptake,[22],0.64 %ID/cc
same,Drug uptake,[23],1.32 %ID/cc
same,Drug uptake,[24],0.3 %ID/cc
same,Drug uptake,[25],1.15 %ID/cc
same,Drug uptake,[26],1.78 %ID/cc
same,Drug uptake,[27],0.28 %ID/cc
same,Drug uptake,[28],0.34 %ID/cc
same,Drug uptake,[29],2.01 %ID/cc
same,Drug uptake,[30],7.31 %ID/cc
same,Drug uptake,[31],1.13 %ID/cc
same,Drug uptake,[32],11.18 %ID/cc
same,Drug uptake,[33],0.93 %ID/cc
same,Drug uptake,[34],0.89 %ID/cc
same,Drug uptake,[35],9.69 %ID/cc
same,Drug uptake,[36],0.63 %ID/cc
same,Drug uptake,[37],0.34 %ID/cc
same,Drug uptake,[38],0.67 %ID/cc
same,Drug uptake,[39],0.42 %ID/cc
same,Drug uptake,[40],0.19 %ID/cc
same,Drug uptake,[41],1.75 %ID/cc
same,Drug uptake,[42],0.33 %ID/cc
